# Test results published in ChEMBL document CHEMBL5532644, “Discovery of 4-hydroxyl pyrazole derivatives as potent ferroptosis inhibitors” (Eur J Med Chem, 2024).
# The source made the active and inactive calls. No cut-off for these calls is given here.
# Columns and labels:
# [1] = Antioxidant activity assessed as DPPH radical scavenging activity incubated for 1 hr by spectrophotometric analysis; assay type: functional
# Summary of the method: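 Compound in DMSO was mixed with methanolic DPPH to give 40 μM DPPH (final) across a range of compound concentrations. After 1 h at room temperature, absorbance was read at 517 nm. Scavenging % = [A(DMSO) − A(sample)]/[A(DMSO) − A(methanol)] × 100, with DMSO as zero control and methanol as blank.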
# HT-1080 [2] = experiment: Anti-ferroptotic activity against imidazole ketone erastin (IKE) induced ferroptosis in human HT-1080 cells assessed as cell viability incubated for 24 hrs by Cell-titer-glo assay; assay type: functional, cell-based; details: HT-1080, 24 h
# Summary of the method: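 HT-1080 cells (DMEM, 10% FBS) were seeded at 2000–5000/well. After 24 h they received 2.5 μM IKE plus graded inhibitor concentrations for 24 h, and viability was measured. EC50 came from sigmoidal nonlinear regression. Three independent experiments, means ± SD.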
# HT-1080 [3] = experiment: Anti-ferroptotic activity in human HT-1080 cells assessed as cell viability incubated for 24 hrs by Cell-titer-glo assay; assay type: functional, cell-based
# Summary of the method: (§1)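 Seeded at 2000–5000 cells/well; 24 h later cells were co-treated with 1 μM RSL3 and graded inhibitor concentrations for 24 h, then viability was read. EC50 came from sigmoidal nonlinear regression fits. Three independent experiments, means ± SD. HT-1080 and H9c2 were grown in DMEM; BJ in α-MEM with nonessential amino acids and 1 mM pyruvate; all media had 10% FBS.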
# 786-0 [4] = experiment: Inhibition of RSL3-induced ferroptosis in human 786-0 cells assessed as recovery of membrane rupture at 0.0625 uM measured after 1 day by light microscopy based analysis; assay type: functional, cell-based
# Summary of the method: (§2)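 786-O cells were seeded at 5000/well. After 24 h, 1 μM RSL3 was added together with inhibitor at 1 or 0.0625 μM. After one day of incubation, cell morphology (shrinkage, membrane rupture) was inspected by light microscopy.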
# 786-0 [5] = experiment: Inhibition of RSL3-induced ferroptosis in human 786-0 cells assessed as recovery of membrane rupture at 1 uM measured after 1 day by light microscopy based analysis; assay type: functional, cell-based; summary of the method: as §2
# H9c2 = experiment: Anti-ferroptotic activity against RSL3 induced ferroptosis in rat H9c2 cells assessed as cell viability incubated for 24 hrs by Cell-titer-glo assay; assay type: functional, cell-based; details: H9c2, 24 h; summary of the method: as §1
# 786-0 [6] = experiment: Inhibition of RSL3-induced ferroptosis in human 786-0 cells assessed as recovery of shrunken cells at 1 uM measured after 1 day by light microscopy based analysis; assay type: functional, cell-based; summary of the method: as §2
# [7] = Metal chelating activity assessed as Fe2+ chelation by measuring change in UV-vis absorption at 20 mM at […] absorbance
# Summary of the method: (§3)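 Compound was dissolved in MeOH at 20 mM and mixed with FeSO4 (Fe2+) or FeCl3 (Fe3+) at 10 mM. Samples were diluted with MeOH/H2O, UV–vis spectra were recorded, and the absorption peak at 261 nm was quantified.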
# 786-0 [8] = experiment: Inhibition of RSL3-induced ferroptosis in human 786-0 cells assessed as recovery in loss of cell morphology at 1 uM measured after 1 day by light microscopy based analysis; assay type: functional; summary of the method: as §2
# [9] = Metal chelating activity assessed as Fe3+ chelation by measuring change in UV-vis absorption at 20 mM at […] absorbance; summary of the method: as §3
# 786-0 [10] = experiment: Anti-ferroptotic activity against RSL3 induced ferroptosis in human 786-0 cells assessed as cell viability incubated for 24 hrs by Cell-titer-glo assay; assay type: functional, cell-based; details: 786-0, 24 h; summary of the method: as §1
# BJ = experiment: Anti-ferroptotic activity against RSL3 induced ferroptosis in human BJ cells assessed as cell viability incubated for 24 hrs by Cell-titer-glo assay; assay type: functional, cell-based; summary of the method: as §1
# HT-1080 [11] = experiment: Anti-ferroptotic activity against RSL3 induced ferroptosis in human HT-1080 cells assessed as decrease in lipid peroxidation at 1 uM measured after 8 hrs by C11-BODIPY staining based flow cytometric analysis (reference value: 3.06%); assay type: functional; set-up: scale not given: the % may be the effect or the level left
# [12] = Metal chelating activity assessed as Fe2+ chelation at 20 mM at […] absorbance; summary of the method: as §3
# [13] = Antioxidant activity assessed as ABTS radical scavenging activity measured for 6 mins by absorbance based analysis; assay type: functional
# Summary of the method: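 ABTS (14 mM stock in water) was oxidised with 2.45 mM (final) potassium persulfate in the dark at room temperature for 18 h. The radical was diluted to 100 μM in 50 mM sodium phosphate, pH 7.4. Compounds (1–100 μM) were added, incubated at 30 °C for 6 min, and absorbance was read at 415 nm.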
# 786-0 [14] = experiment: Inhibition of RSL3-induced ferroptosis in human 786-0 cells assessed as recovery of shrunken cells at 0.0625 uM measured after 1 day by light microscopy based analysis; assay type: functional, cell-based; summary of the method: as §2
# HT-1080 [15] = experiment: Anti-ferroptotic activity in human HT-1080 cells assessed as suppression of erastin induced cytosolic ROS accumulation at 1 uM incubated for 24 hrs by DCFH-DA staining based confocal microscopy analysis; assay type: functional, cell-based
# Summary of the method: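 HT-1080 cells on glass coverslips (4 × 10^5/well, overnight) were co-treated for 24 h with 5 μM erastin and either DMSO or inhibitor at 1 μM. Cells were washed with PBS, loaded with 10 μM (final) DCFH-DA at 37 °C for 20 min, washed three times and imaged by confocal laser scanning microscopy.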
# 786-0 [16] = experiment: Inhibition of RSL3-induced ferroptosis in human 786-0 cells assessed as recovery from loss of cell morphology at 0.0625 uM measured after 1 day by light microscopy based analysis; assay type: functional; summary of the method: as §2
# HT-1080 [17] = experiment: Anti-ferroptotic activity against RSL3 induced ferroptosis in human HT-1080 cells assessed as cell viability incubated for 24 hrs by Cell-titer-glo assay; assay type: functional, cell-based; details: HT-1080, 24 h; summary of the method: as §1
# [18] = Metal chelating activity assessed as Fe3+ chelation at 20 mM at […] absorbance; summary of the method: as §3
structure (smiles),measurement,setting,value
Oc1ccc(-c2[nH]nc(-c3ccc(Cl)cc3)c2O)cc1,Activity,[1],3.94 µM
same,EC50,HT-1080 [2],0.0483 µM
same,EC50,"HT-1080 [3]; Homo sapiens, HT-1080, 24 h",0.0086 µM
same,inhibition,786-0 [4],Active
same,inhibition,786-0 [5],Active
same,EC50,H9c2,0.0433 µM
same,inhibition,786-0 [6],Active
same,Activity,[7],inactive
same,inhibition,786-0 [8],Active
same,Activity,[9],inactive
same,EC50,786-0 [10],0.0897 µM
same,EC50,BJ,0.0113 µM
same,Activity,HT-1080 [11],1.42%
same,Activity,[12],inactive
same,Activity,[13],6.3 µM
same,inhibition,786-0 [14],Active
same,Activity,HT-1080 [15],Active
same,inhibition,786-0 [16],Active
same,EC50,HT-1080 [17],0.0086 µM
same,Activity,[18],inactive
Oc1c(-c2ccccc2)n[nH]c1-c1ccco1,EC50,"HT-1080 [3]; Homo sapiens, HT-1080, 24 h",> 1 µM
Oc1c(-c2ccc(Cl)cc2Cl)n[nH]c1-c1ccccc1,EC50,"HT-1080 [3]; Homo sapiens, HT-1080, 24 h",0.0566 µM
Oc1c(-c2ccc(F)cc2)n[nH]c1-c1ccccc1,EC50,"HT-1080 [3]; Homo sapiens, HT-1080, 24 h",0.0796 µM
same,EC50,HT-1080 [3]; ht-1080,0.0424 µM
Clc1ccc(-c2cc(-c3ccccc3)n[nH]2)cc1,Activity,[1],> 100 µM
same,EC50,"HT-1080 [3]; Homo sapiens, HT-1080, 24 h",> 1 µM
same,Activity,[13],> 200 µM
COc1ccc(-c2[nH]nc(-c3ccc(Cl)cc3)c2O)cc1OC,EC50,"HT-1080 [3]; Homo sapiens, HT-1080, 24 h",0.0317 µM
Oc1c(-c2ccc(Cl)cc2)nn(-c2ccccc2)c1-c1ccccc1,EC50,"HT-1080 [3]; Homo sapiens, HT-1080, 24 h",0.0246 µM
Cc1ccc(-c2[nH]nc(-c3ccc([N+](=O)[O-])cc3)c2O)cc1,EC50,"HT-1080 [3]; Homo sapiens, HT-1080, 24 h",0.12 µM
Oc1c(-c2ccc(Cl)cc2)n[nH]c1-c1ccc(F)cc1,EC50,"HT-1080 [3]; Homo sapiens, HT-1080, 24 h",0.0527 µM
Oc1c(-c2ccc(Cl)cc2)n[nH]c1-c1cnc[nH]1,EC50,"HT-1080 [3]; Homo sapiens, HT-1080, 24 h",0.0259 µM
Oc1c(-c2ccc(C(F)(F)F)cc2)n[nH]c1-c1ccccc1,EC50,"HT-1080 [3]; Homo sapiens, HT-1080, 24 h",0.0796 µM
Oc1c(-c2ccc(-c3ccccc3)cc2)n[nH]c1-c1ccccc1,EC50,"HT-1080 [3]; Homo sapiens, HT-1080, 24 h",0.0395 µM
Oc1c(-c2ccccc2)n[nH]c1-c1ccccc1,EC50,"HT-1080 [3]; Homo sapiens, HT-1080, 24 h",0.0691 µM
Cn1nc(-c2ccc(Cl)cc2)c(N)c1-c1ccccc1,Activity,[1],14.6 µM
same,EC50,"HT-1080 [3]; Homo sapiens, HT-1080, 24 h",0.721 µM
same,Activity,[13],> 200 µM
CCOC(=O)c1ccc(NC2CCCCC2)c(N)c1,Activity,[1],6.48 µM
same,EC50,HT-1080 [2],0.0752 µM
same,EC50,"HT-1080 [3]; Homo sapiens, HT-1080, 24 h",0.0234 µM
same,inhibition,786-0 [4],inactive
same,inhibition,786-0 [5],Active
same,EC50,H9c2,0.0686 µM
same,inhibition,786-0 [6],Active
same,inhibition,786-0 [8],Active
same,EC50,786-0 [10],0.253 µM
same,EC50,BJ,0.0382 µM
same,Activity,HT-1080 [11],9.2%
same,Activity,[13],49.8 µM
same,inhibition,786-0 [14],inactive
same,inhibition,786-0 [16],inactive
same,EC50,HT-1080 [17],0.0234 µM
Cn1nc(-c2ccc(Cl)cc2)c(O)c1-c1ccccc1,EC50,"HT-1080 [3]; Homo sapiens, HT-1080, 24 h",0.022 µM
Oc1c(-c2ccccc2)n[nH]c1-c1ccc(Br)cc1,EC50,"HT-1080 [3]; Homo sapiens, HT-1080, 24 h",0.0226 µM
Oc1c(-c2ccc(Cl)cc2)n[nH]c1-c1ccc(C(F)(F)F)cc1,EC50,"HT-1080 [3]; Homo sapiens, HT-1080, 24 h",0.187 µM
CCCCc1[nH]nc(-c2ccccc2)c1O,EC50,"HT-1080 [3]; Homo sapiens, HT-1080, 24 h",0.15 µM
O=C(NO)c1ccc(-c2[nH]nc(-c3ccc(Cl)cc3)c2O)cc1,EC50,"HT-1080 [3]; Homo sapiens, HT-1080, 24 h",0.0802 µM
COC(=O)c1ccc(-c2[nH]nc(-c3ccc(Cl)cc3)c2O)cc1,EC50,"HT-1080 [3]; Homo sapiens, HT-1080, 24 h",0.0511 µM
Oc1c(-c2ccccc2Cl)n[nH]c1-c1ccccc1,EC50,"HT-1080 [3]; Homo sapiens, HT-1080, 24 h",0.0949 µM
CN(C)CCCNC(=O)c1ccc(-c2[nH]nc(-c3ccc(Cl)cc3)c2O)cc1,EC50,"HT-1080 [3]; Homo sapiens, HT-1080, 24 h",0.0448 µM
Oc1c(-c2ccc(Cl)cc2)n[nH]c1-c1cccc2ccccc12,EC50,"HT-1080 [3]; Homo sapiens, HT-1080, 24 h",0.0448 µM
CCNC(=O)c1ccc(-c2[nH]nc(-c3ccc(Cl)cc3)c2O)cc1,EC50,"HT-1080 [3]; Homo sapiens, HT-1080, 24 h",0.0819 µM
COc1ccc(-c2n[nH]c(-c3ccccc3)c2O)cc1,EC50,"HT-1080 [3]; Homo sapiens, HT-1080, 24 h",0.0248 µM
same,EC50,HT-1080 [3]; ht-1080,0.0321 µM
COc1ccc(-c2[nH]nc(-c3ccc(Cl)cc3)c2O)cc1,EC50,"HT-1080 [3]; Homo sapiens, HT-1080, 24 h",0.0231 µM
Oc1c(-c2ccc3c(c2)OCO3)n[nH]c1-c1ccccc1,EC50,"HT-1080 [3]; Homo sapiens, HT-1080, 24 h",0.0274 µM
Oc1ccc(-c2[nH]nc(-c3ccc(Cl)cc3)c2O)cc1O,EC50,"HT-1080 [3]; Homo sapiens, HT-1080, 24 h",0.0261 µM
O=C(O)c1ccc(-c2[nH]nc(-c3ccc(Cl)cc3)c2O)cc1,EC50,"HT-1080 [3]; Homo sapiens, HT-1080, 24 h",> 1 µM
Oc1c(-c2ccc(Cl)cc2)n[nH]c1-c1ccccc1,Activity,[1],4.97 µM
same,EC50,"HT-1080 [3]; Homo sapiens, HT-1080, 24 h",0.0308 µM
same,EC50,HT-1080 [3]; ht-1080,0.0189 µM
same,Activity,[13],112 µM
Oc1c(-c2cccc(Cl)c2)n[nH]c1-c1ccccc1,EC50,"HT-1080 [3]; Homo sapiens, HT-1080, 24 h",0.187 µM
